Calls of active or inactive are those of the source. The calls are words filed in the database; no cut-off is given here.
Legend:
Colon carcinoma cell [1] = test: Cytotoxicity against human Colon carcinoma cells incubated for 48 hrs by SRB assay; format: functional
How it was run: (§1)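 NCI-60 five-concentration screen: lines seeded 5×10^3–4×10^4 cells/well depending on line; compound diluted in fresh medium at scalar concentrations 0–100 or 0–1000 μM; 48 h exposure, in situ fixation, sulforhodamine B protein staining, optical density read; GI50, TGI and LC50 per NCI procedures; panel mean = mean graph midpoint.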

[2] = Cytotoxicity against human Leukemia cancer cells incubated for 48 hrs by SRB assay; format: functional; conditions: Leukemia cell, read-out: LC50 (the source's name)
How it was run: (§2)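 NCI DTP five-concentration screen. Cells were seeded at 5 × 10³–4 × 10⁴ cells/well, depending on the line. Compounds were diluted in fresh medium and added at scalar concentrations over 0–1000 µM or 0–100 µM. After 48 h the cells were fixed in situ, stained with sulforhodamine B, and optical density was read. GI50, TGI and LC50 were derived by NCI procedures, and the panel mean is the mean graph midpoint.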

[3] = test system: Panel NCI-60 (60 carcinoma cell lines); test: Cytostatic activity against human Panel NCI-60 (60 carcinoma cell lines) incubated for 48 hrs by SRB assay; format: functional; how it was run: as §1
Ovarian cancer cell line = test: Cytostatic activity against human Ovarian cancer cells incubated for 48 hrs by SRB assay; format: functional; how it was run: as §1
CNS carcinoma cell = test: Cytostatic activity against human CNS carcinoma cells incubated for 48 hrs by SRB assay; format: functional; how it was run: as §1
Colon carcinoma cell [4] = test: Cytostatic activity against human Colon carcinoma cells incubated for 48 hrs by SRB assay; format: functional; how it was run: as §1
[5] = test system: Panel NCI-60 (60 carcinoma cell lines); test: Cell growth inhibition of human Panel NCI-60 (60 carcinoma cell lines) incubated for 48 hrs by SRB assay; format: functional; how it was run: as §1
Breast cancer cell line [6] = test: Cell growth inhibition of human Breast cancer cells incubated for 48 hrs by SRB assay; format: functional; conditions: read-out: LC50 (the source's name); how it was run: as §2
Renal cancer cell line = test: Cell growth inhibition of human Renal cancer cells incubated for 48 hrs by SRB assay; format: functional; how it was run: as §1
Melanoma cell line = test: Cell growth inhibition of human Melanoma cells incubated for 48 hrs by SRB assay; format: functional; how it was run: as §1
[7] = Cell growth inhibition of human Leukemia cancer cells incubated for 48 hrs by SRB assay; format: functional; how it was run: as §1
Breast cancer cell line [8] = test: Cytotoxicity against human Breast cancer cells incubated for 48 hrs by SRB assay; format: functional; how it was run: as §1
[9] = Selectivity index, ratio of IC50 for human HDFa cells to IC50 for human IGROV-1 cells; format: functional
How it was run: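 IGROV1 and HDFa in RPMI 1640 + 10% FCS, 2 mM glutamine, 37 °C, 5% CO2; seeded 1.5×10^4/well, after 24 h exposed 24 h to 0.010–500 μM (DMSO ≤0.1%). MTT 0.2 mg/mL in PBS 2 h at 37 °C, absorbance 570 nm; IC50 from dose-response, three independent experiments each in triplicate; SI = HDFa IC50/IGROV1 IC50.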

IGROV-1 [10] = test: Antiproliferative activity against human IGROV-1 cells assessed as doubling time at 5 uM incubated for 24 to 48 hrs (reference value: 23.9 +/- 2.4 hrs); format: functional; conditions: time 24-48 hrs
How it was run: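 Quantitative phase imaging on IGROV1 seeded 4×10^3/well, 24 h later given 5 μM (six replicates; DMSO ≤0.1% final). Images hourly for 2 days at 37 °C, 5% CO2. Cell count and confluence normalized to experiment start; doubling time derived from growth.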

IGROV-1 [11] = test: Anti-motility activity in human IGROV-1 cells assessed as decrease in cell displacement at 5 uM incubated for 24 hrs; format: functional, cell-based
How it was run: (§3)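 Livecyte quantitative phase imaging, label-free single-cell tracking; IGROV1 seeded 4×10^3/well, treated after 24 h with 5 μM in six replicates; frames every 60 min for 2 days, 10× objective, 37 °C, 5% CO2. Each cell tracked for displacement, instantaneous velocity and directionality.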

IGROV-1 [12] = test: Effect on directionality of human IGROV-1 cells at 5 uM incubated for 24 hrs; format: functional, cell-based; how it was run: as §3
IGROV-1 [13] = test: Induction of cell cycle arrest in human IGROV-1 cells assessed as increase in cell accumulation at G0/G1 phase at 5 uM incubated for 24 hrs by PI staining based flow cytometry relative to control; format: functional
How it was run: (§4)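 IGROV1 plated 2×10^4 cells/cm², after 24 h given 5 μM for 24 h; cells detached, PBS-washed, stained 30 min at room temperature in dark with 50 μg/mL propidium iodide, 10 μg/mL RNase, 0.01% Igepal, 0.1% sodium citrate; DNA content by flow cytometry, phase percentages versus untreated.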

IGROV-1 [14] = test: Induction of cell cycle arrest in human IGROV-1 cells assessed as decrease in cell accumulation at S phase at 5 uM incubated for 24 hrs by PI staining based flow cytometry relative to control; format: functional; set-up: scale not given: the % may be the effect or the level left; how it was run: as §4
IGROV-1 [15] = test: Induction of cell cycle arrest in human IGROV-1 cells assessed as decrease in cell accumulation at G2/M phase at 5 uM incubated for 24 hrs by PI staining based flow cytometry relative to control; format: functional; set-up: scale not given: the % may be the effect or the level left; how it was run: as §4
[16] = Upregulation of histone H4 acetylation in human IGROV-1 cells incubated for 6 hrs by Western blot analysis relative to control; format: functional
How it was run: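 IGROV1 seeded 1.5×10^4 cells/cm², after 48 h exposed 6 h to 5 μM final; histones acid-extracted (0.4 N H2SO4) from nuclei isolated with 10 mM butyrate washes, acetone-precipitated, 15% SDS-PAGE, blotted with anti-acetyl-lysine; densitometry normalized to histone H1, percent of vehicle, mean ± SD of three experiments.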

IGROV-1 [17] = test: Downregulation of ITAG5 mRNA level in human IGROV-1 cells at 5 uM incubated for 6 hrs by RT-PCR analysis; format: functional, cell-based
How it was run: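 IGROV1 given 5 μM versus vehicle; RNA extracted by spin column, reverse transcribed, CCND1, CDKN1A and ITAG5 transcripts quantified by qRT-PCR as fold change versus vehicle; at least triplicate, Student's t-test, p<0.05.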

IGROV-1 [18] = test: Downregulation of ITAG5 level in human IGROV-1 cells at 5 uM incubated for 6 hrs by Western blot analysis; format: functional, cell-based
How it was run: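 IGROV1 exposed to 5 μM; RIPA lysates at 4 °C, protein quantified, SDS-PAGE (12.5% or 7.5%), nitrocellulose blot probed overnight at 4 °C for cyclin D1 or α5 integrin subunit; densitometry normalized to α-tubulin, percent of vehicle, mean ± SD of three experiments.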

IGROV-1 [19] = test: Downregulation of CCND1 level in human IGROV-1 cells at 5 uM pretreated for 24 hrs followed by UV exposure for 6 hrs by Western blot analysis; format: functional, cell-based; conditions: time 30.0 hrs
How it was run: (§5)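 IGROV1 pretreated 24 h with 5 μM, then UV-irradiated with a 7.5 W lamp for 3 min; UV alone as positive control. Cyclin D1 and RAD51 by RIPA-lysate Western blot normalized to α-tubulin; γH2AX by acid-extracted histone blot normalized to H1; percent of vehicle, mean ± SD, three experiments.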

IGROV-1 [20] = test: Downregulation of RAD51 level in human IGROV-1 cells at 5 uM pretreated for 24 hrs followed by UV exposure for 6 hrs by Western blot analysis; format: functional, cell-based; conditions: time 30.0 hrs; how it was run: as §5
HDFa (Homo sapiens) = test: Antiproliferative activity against human HDFa cells assessed as doubling time at 5 uM measured after 48 hrs (reference value: 35 hrs)

`CC(C)(C)c1cc(/C=C2/C(=O)Nc3cc(Cl)ccc32)c(O)c(/C=C2/C(=O)Nc3cc(Cl)ccc32)c1` gave a GI (Colon carcinoma cell [1]) of 37.15 µM, a CC50 [2] of 97.7 µM and a GI [3] of 12.02 µM. The TGI (Ovarian cancer cell line) was 10 µM, the GI (CNS carcinoma cell) was 11.75 µM and the TGI (Colon carcinoma cell [4]) was 13.2 µM. For the same compound, the GI50 [5] was 3.02 µM, the CC50 (Breast cancer cell line [6]) was 2.95 µM and the GI50 (Renal cancer cell line) was 2.69 µM. For the same compound, the GI (Melanoma cell line) was 2.82 µM, the GI50 [7] was 2.45 µM and the GI (Breast cancer cell line [8]) was 48.98 µM. For the same compound, the Ratio IC50 [9] was 3.64, the Time (IGROV-1 [10]) was 113.3 h and the Activity (IGROV-1 [11]) was “Active”. For the same compound, the Activity (IGROV-1 [12]) was “inactive”, the Activity (IGROV-1 [13]) was 13.4% and the Activity (IGROV-1 [14]) was 21.2%. For the same compound, the Activity (IGROV-1 [15]) was 11.9%, the Activity [16] was 68.5% and the Activity (IGROV-1 [17]) was “Active”. For the same compound, the Activity (IGROV-1 [18]) was “Active”, the Activity (IGROV-1 [19]) was “Active” and the Activity (IGROV-1 [20]) was “Active”. It also gave a Time (HDFa (Homo sapiens)) of 56 h.
